Laboratory results from ChEMBL document CHEMBL3351787, “Electrophilic warhead-based design of compounds preventing NLRP3 inflammasome-dependent pyroptosis” (J Med Chem, 2014).
The source made the active and inactive calls.

Columns and labels:
[1] = Cytotoxicity against human HK2 cells assessed as cell viability after 72 hrs by MTT assay; assay type: cell-based, HK-2; settings: read-out: TC50
Summary of the method: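 MTT viability assay in human renal epithelial HK-2 cells. TC50 defined as molar concentration lowering HK-2 viability by 50%.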

[2] = Antipyroptotic activity in PMA-differentiated and LPS-primed human THP1 cells assessed as decrease in ATP-induced pyroptosis measured as LDH activity at 10 uM after 1 hrs by colorimetric assay; assay type: functional; settings: THP-1, 1 h
[3] = molecular target: NACHT, LRR and PYD domains-containing protein 3 (Homo sapiens) (UniProt Q96P20); assay: Inhibition of recombinant NLRP3-ATPase (unknown origin) assessed as hydrolysis of ATP at 10 uM
Chain of NACHT, LRR and PYD domains-containing protein 3 (Homo sapiens) (Q96P20 whole entry, the tested form may be a part): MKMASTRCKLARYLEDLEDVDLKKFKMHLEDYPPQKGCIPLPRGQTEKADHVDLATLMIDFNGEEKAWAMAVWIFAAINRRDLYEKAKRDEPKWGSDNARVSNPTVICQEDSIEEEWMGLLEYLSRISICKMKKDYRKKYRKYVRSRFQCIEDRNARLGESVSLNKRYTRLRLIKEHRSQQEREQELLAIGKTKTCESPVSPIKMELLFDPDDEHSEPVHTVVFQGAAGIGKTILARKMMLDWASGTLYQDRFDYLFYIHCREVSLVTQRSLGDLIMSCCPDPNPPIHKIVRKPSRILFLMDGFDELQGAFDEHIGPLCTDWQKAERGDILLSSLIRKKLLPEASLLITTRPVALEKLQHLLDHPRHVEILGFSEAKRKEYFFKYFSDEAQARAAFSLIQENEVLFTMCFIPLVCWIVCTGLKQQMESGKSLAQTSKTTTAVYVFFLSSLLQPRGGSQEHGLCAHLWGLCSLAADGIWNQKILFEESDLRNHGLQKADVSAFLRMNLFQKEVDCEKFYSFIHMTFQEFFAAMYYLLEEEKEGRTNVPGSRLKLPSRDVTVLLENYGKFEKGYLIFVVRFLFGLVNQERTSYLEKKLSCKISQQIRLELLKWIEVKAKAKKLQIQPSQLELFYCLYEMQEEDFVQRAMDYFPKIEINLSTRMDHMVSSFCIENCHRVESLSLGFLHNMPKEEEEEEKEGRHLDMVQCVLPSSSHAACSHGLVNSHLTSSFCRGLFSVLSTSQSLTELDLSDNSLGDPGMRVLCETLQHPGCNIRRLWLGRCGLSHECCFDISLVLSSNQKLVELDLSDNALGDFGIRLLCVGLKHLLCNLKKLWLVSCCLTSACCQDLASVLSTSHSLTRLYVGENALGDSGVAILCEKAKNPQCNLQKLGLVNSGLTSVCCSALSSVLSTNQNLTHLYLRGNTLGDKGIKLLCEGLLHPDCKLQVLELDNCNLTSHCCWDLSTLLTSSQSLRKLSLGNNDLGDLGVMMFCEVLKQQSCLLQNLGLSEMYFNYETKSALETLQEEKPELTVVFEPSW
Summary of the method: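 Recombinant NLRP3 (0.01 μg) pre-incubated 15 min with compound (10 μM); ATP 250 μM then added and incubated 1 h at 37 °C. ATP hydrolysis quantified as Pi content by colorimetric phosphate detection. Expressed as % inhibition vs vehicle; mean±SEM of ≥3 experiments in duplicate.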

Caspase-1 (Homo sapiens) [4] = molecular target: T1, Caspase-1 (Homo sapiens) (UniProt P29466); assay: Inhibition of caspase 1 (unknown origin) using N-acetyl-Tyr-Val-Ala-Asp-para-nitroanilide substrate assessed as rate of para-nitroanilide release at 10 uM by spectrophotometric assay
T1 sequence (whole entry): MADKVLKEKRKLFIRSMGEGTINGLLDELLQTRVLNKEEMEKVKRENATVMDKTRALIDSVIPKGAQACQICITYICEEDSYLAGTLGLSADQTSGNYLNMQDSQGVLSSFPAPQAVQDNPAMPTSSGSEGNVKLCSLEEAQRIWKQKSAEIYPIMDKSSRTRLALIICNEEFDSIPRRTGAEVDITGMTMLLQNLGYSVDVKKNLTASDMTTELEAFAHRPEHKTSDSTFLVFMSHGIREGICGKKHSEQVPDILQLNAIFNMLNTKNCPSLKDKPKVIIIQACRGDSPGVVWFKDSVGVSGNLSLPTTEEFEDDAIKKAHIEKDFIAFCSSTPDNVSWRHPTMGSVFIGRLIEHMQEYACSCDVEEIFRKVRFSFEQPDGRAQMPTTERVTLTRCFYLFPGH
Summary of the method: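 Caspase-1 enzyme from THP-1 cultures (50 U) pre-incubated 15 min with compound (10 μM) in reaction buffer at 37 °C. Ac-YVAD-pNA substrate (200 μM) added; pNA release monitored continuously at 405 nm over 1 h. Reported as % inhibition vs vehicle; mean±SEM, ≥3 experiments in duplicate.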

[5] = cysteamine reactivity assessed as second-order reaction rate constant in PBS at pH 7.4 and […] by DTNB spectrophotometric assay
[6] = Antipyroptotic activity in PMA-differentiated and LPS-primed human THP1 cells assessed as decrease in ATP-induced pyroptosis measured as LDH activity after 1 hrs pretreated with 5 mM ATP for 1 hr by colorimetric assay; assay type: functional, cell-based; settings: thp-1
Summary of the method: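 PMA-differentiated, LPS-primed THP-1 cells pre-treated 1 h with compound (0.001-10 μM), then ATP 5 mM for 1 h. LDH in collected supernatant read colorimetrically; output as decrease of cell death vs vehicle. EC50 taken as concentration giving 50% of maximal possible effect. Mean±SEM of at least four experiments in triplicate.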

THP-1 = assay: (§1) Antipyroptotic activity in PMA-differentiated and LPS-primed human THP1 cells assessed as decrease in nigericin-induced pyroptosis measured as LDH activity after 1 hrs pretreated with 10 uM nigericin for 1.5 hrs by colorimetric assay; assay type: functional, cell-based
Summary of the method: (§2)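 Differentiated (PMA) and LPS-primed THP-1 cells received compound at 0.001-10 μM 1 h ahead of nigericin (10 μM, 1.5 h). Supernatant LDH activity measured by colorimetric assay, expressed as decrease of cell death vs vehicle alone; pEC50 derived from concentration-response curves. Mean±SEM, ≥4 experiments in triplicate.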

[7] = as §1; assay type: functional, cell-based; settings: thp-1; summary of the method: as §2
Caspase-1 (Homo sapiens) [8] = molecular target: T1, Caspase-1 (Homo sapiens); assay: Inhibition of caspase 1 (unknown origin) using N-acetyl-Tyr-Val-Ala-Asp-para-nitroanilide substrate assessed as rate of para-nitroanilide release after 15 to 60 mins preincubation by spectrophotometric assay
Summary of the method: (§3)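 Caspase-1 from THP-1 cell cultures (50 U) pre-incubated 15-60 min with compound at 0.01-10 μM, then activity followed continuously by pNA release from Ac-YVAD-pNA (200 μM; 1 h) at 405 nm. kobs at each concentration used to obtain kinact (irreversible first-order rate) and Ki = k-1/k1.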

Caspase-1 = molecular target: T2, Caspase-1 (Homo sapiens, UniProt P29466); assay: (§4) Inhibition of caspase 1 (unknown origin) using N-acetyl-Tyr-Val-Ala-Asp-para-nitroanilide substrate assessed as rate of para-nitroanilide release by spectrophotometric assay; summary of the method: as §3
T2 sequence (P29466 whole entry): T1 sequence (whole entry)

Caspase-1 (Homo sapiens) [9] = molecular target: T1, Caspase-1 (Homo sapiens); assay: as §4; summary of the method: as §3
Caspase-1 (Homo sapiens) [10] = molecular target: T1, Caspase-1 (Homo sapiens); assay: Inhibition of caspase 1 (unknown origin) using N-acetyl-Tyr-Val-Ala-Asp-para-nitroanilide substrate assessed as rate of para-nitroanilide release at 0.01 to 10 uM by spectrophotometric assay; settings: TDE = time-dependent effect; summary of the method: as §3
[11] = Activation of KIea[1/Nrf2 pathway in human THP1 cells assessed as HMOX1 marker gene expression level at 10 uM after 2 hrs by RT-PCR analysis; assay type: functional, cell-based; settings: THP-1
[12] = Activation of Keap1-Nrf2 pathway in human THP1 cells assessed as NFE2L2 marker gene expression level at 10 uM after 2 hrs by RT-PCR analysis; assay type: functional, cell-based; settings: THP-1

Structure (SMILES)	CC50 at 72 h [1] [µM]	inhibition at 10 µM [2] [%]	other results
C=C(C#N)C(O)c1ccccn1 (configuration not stated)	20.5	52.7	
C=C(C#N)C(O)c1ccc(Cl)cc1Cl (configuration not stated)	36.4	14.1	
C=C(C(=O)OCC)C(O)c1cccc(Cl)c1 (configuration not stated)	28.9	44.8	
C=C(C(=O)OCC)C(O)c1ccc(Cl)cc1Cl (configuration not stated)	70.5	72.4	
C=C(C#N)C(O)c1ccccc1Cl (configuration not stated)	11.6	83	inhibition [3]: 80.5%; inhibition (Caspase-1 (Homo sapiens) [4]): 36.2%; k2 [5]: 0.777 M⁻¹ s⁻¹
C=C(C(=O)OCC)C(O)c1ccccc1Br (configuration not stated)	55.9	53.7	
C=C(C(=O)OCC)C(O)C1CCCCC1 (configuration not stated)	> 100	64.3	
C/C=C(/C(=O)OCC)C(O)c1ccccc1Cl (configuration not stated)	73.8	31.8	pEC50 [6]: 6.9; inhibition (THP-1): Dose-dependent effect; pEC50 [7]: 6.8
CCOC(=O)/C(=C/c1ccccc1)C(O)c1ccccc1Cl (configuration not stated)	> 100	55.5	
C=C(C(=O)OCC)C(C)O (configuration not stated)	22.5	59.6	
C=C(C(=O)OCC)C(O)c1ccccc1F (configuration not stated)	25.4	82.3	pEC50 [6]: 6.8; inhibition (THP-1): Dose-dependent effect; pEC50 [7]: 6.6
C=C(C(=O)OCC)C(O)c1ccccn1 (configuration not stated)	53.4	54.3	
CCOC(=O)/C(=C\c1ccccc1)C(O)c1ccccc1Cl (configuration not stated)	> 100	52.5	k2 [5]: 0.588 M⁻¹ s⁻¹
C/C=C(\C(=O)OCC)C(O)c1ccccc1Cl (configuration not stated)	80.1	36.2	inhibition [3]: 23.3%; pEC50 [6]: 7; inhibition (Caspase-1 (Homo sapiens) [4]): 25.4%; k2 [5]: 0.126 M⁻¹ s⁻¹; inhibition (THP-1): Dose-dependent effect; pEC50 [7]: 6.3
C=C(C(=O)OCC)C(OCCC(=O)OCC)c1ccc(Cl)cc1Cl (configuration not stated)	> 100	43.9	pEC50 [6]: 7.1; inhibition (THP-1): Dose-dependent effect; pEC50 [7]: 6.7
C=C(C(=O)OCC)C(OCCC(=O)OCC)c1ccccc1Cl (configuration not stated)	> 100	58.3	
C=C(C#N)C(O)c1c(Cl)cccc1Cl (configuration not stated)	16.3	51.5	
C=C(C(=O)O)C(O)c1ccccc1Cl (configuration not stated)	> 100	42	inhibition [3]: 80.2%; k2 [5]: 0.117 M⁻¹ s⁻¹
C=C(C(=O)NCCC)C(O)c1ccccc1Cl (configuration not stated)	83.5	31.2	k2 [5]: 0.126 M⁻¹ s⁻¹

Structure (SMILES)	CC50 at 72 h [1] [µM]	inhibition at 10 µM [2] [%]	other results
CCOC(=O)C(C)C(O)c1ccccc1Cl (configuration not stated)	75.5	1.6	
C=C(C(=O)OCC)C(O)c1ccccc1C (configuration not stated)	56.7	37.8	
C=C(C(=O)OCC)C(O)c1c(Cl)cccc1Cl (configuration not stated)	45.2	76.6	
C=C(C(=O)OCC)C(O)c1cc(Cl)cc(Cl)c1 (configuration not stated)	18.8	78.4	
C=C1C(=O)O[C@@H]2C3O[C@]3(C)CC/C=C(\C)CC[C@@H]12 (some centres not stated)	20.1	100	inhibition [3]: 25.9%; pEC50 [6]: 6.9; inhibition (Caspase-1 (Homo sapiens) [8]): Dose-dependent effect; k2 [5]: 47.9 M⁻¹ s⁻¹; Ki (Caspase-1): 10.6 µM; Kinact (Caspase-1 (Homo sapiens) [9]): 4 s⁻¹; inhibition (THP-1): Dose-dependent effect; pEC50 [7]: 6.3; inhibition (Caspase-1 (Homo sapiens) [10]): tde
C=C(C(=O)OCC)C(O)c1ccccc1 (configuration not stated)	64.5	45.8	k2 [5]: 0.524 M⁻¹ s⁻¹
C=C(C(=O)OCC)C(OCCC(=O)OCC)c1c(Cl)cccc1Cl (configuration not stated)	> 100	68.8	pEC50 [6]: 6.9; inhibition (THP-1): Dose-dependent effect; pEC50 [7]: 6.9
C=C(C(=O)CC)C(O)c1ccccc1Cl (configuration not stated)	1.9	12.1	k2 [5]: 7.16 M⁻¹ s⁻¹
C=C(C#N)C(O)c1ccccc1Br (configuration not stated)	21.8	81.3	
C=C(C#N)C(O)c1ccccc1F (configuration not stated)	12.9	30.5	
C=C(C#N)C(O)c1cccc2ccccc12 (configuration not stated)	10.1	53.5	
C=C(C(=O)OCC)C(O)c1ccccc1Cl (configuration not stated)	67	75.1	inhibition [3]: 51.8%; Activity [11]: Active; pEC50 [6]: 6.9; inhibition (Caspase-1 (Homo sapiens) [8]): Dose-dependent effect; k2 [5]: 0.866 M⁻¹ s⁻¹; Ki (Caspase-1): 9.6 µM; Kinact (Caspase-1 (Homo sapiens) [9]): 3.2 s⁻¹; Activity [12]: Active; inhibition (THP-1): Dose-dependent effect; pEC50 [7]: 6.8; inhibition (Caspase-1 (Homo sapiens) [10]): tde
CCOC(=O)/C(=C/I)C(O)c1ccccc1Cl (configuration not stated)	6.4	5.1	
C=C(C(=O)OCC)C(O)c1ccccc1OC (configuration not stated)	45.8	26.8	k2 [5]: 0.423 M⁻¹ s⁻¹
C=C(C(=O)OCC)C(O)c1ccccc1[N+](=O)[O-] (configuration not stated)	7.8	63.7	pEC50 [6]: 6.5; inhibition (THP-1): Dose-dependent effect; pEC50 [7]: 6.7
C=C(C#N)C(O)c1ccccc1[N+](=O)[O-] (configuration not stated)	3.6	97.9	
CCOC(=O)/C(=C\I)C(O)c1ccccc1Cl (configuration not stated)	5.9	17.6	
C=C(C(=O)OCC)C(O)c1ccc(Cl)cc1 (configuration not stated)	34.9	50.5	
C=C(C#N)C(O)c1ccccc1 (configuration not stated)	22.3	54.1	
